Hits are enriched below; roughly 2.3% of the tested compounds scored in any of these assays.
DENV2 CPE rescue – inhibitors of DENV2 cytopathic effect. DENV2-infected cells, cytopathic effect rescue, plate reader. CPE inhibition, % at 9.99 µM. 350,000 compounds, 1.7% hits. AID 651640; in the data active = CPE inhibition above about 20%, passing the limit was not always enough; inconclusive = no clear call, values can overlap the other calls; tested in BHK-21 cells;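 note: 0% = median of neutral control wells and 100% = median of positive control wells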
ERp5 inh – ERp5 (human) disulfide isomerase inhibition; inhibition, % at 9.99 µM; 350,000 compounds, 0.05% hits; ERp5 insulin aggregation, absorbance 650 nm, 90 min;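 active = mean replicate inhibition above about 25%, with every replicate also reaching it, limit read from the data, passing the limit was not always enough; inconclusive = only one of those two criteria met; inactive = neither criterion met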
Target sequence (Q15084 whole entry, looked up): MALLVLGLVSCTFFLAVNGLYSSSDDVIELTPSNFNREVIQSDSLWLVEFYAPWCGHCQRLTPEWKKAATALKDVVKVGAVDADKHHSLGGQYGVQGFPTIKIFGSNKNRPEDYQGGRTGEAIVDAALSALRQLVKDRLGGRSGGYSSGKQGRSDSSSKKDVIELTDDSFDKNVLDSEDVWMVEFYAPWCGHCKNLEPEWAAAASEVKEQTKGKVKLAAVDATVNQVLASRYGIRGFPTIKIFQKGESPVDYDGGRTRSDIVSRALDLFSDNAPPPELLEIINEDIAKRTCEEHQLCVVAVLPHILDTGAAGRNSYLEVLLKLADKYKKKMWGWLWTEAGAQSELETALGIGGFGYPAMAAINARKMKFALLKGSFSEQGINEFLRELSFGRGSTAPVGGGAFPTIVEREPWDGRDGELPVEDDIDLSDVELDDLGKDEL
Statin myotox sup – suppression of simvastatin myotoxicity; 330,000 compounds, 0.78% hits; C2C12 myotubes + simvastatin, ATP luminescence, 48 h; scaled: DMSO 0, geranylgeraniol control 100; rescue of ATP level, % at 7.49 µM;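 active = mean ATP rescue above about 67%, or every replicate alone reaching that limit, limit read from the data, passing the limit was not always enough; inconclusive = no clear call, values can overlap the other calls; inactive = mean under the limit and some replicate under it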;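 note: myotubes were challenged with 10 µM simvastatin during compound exposure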
PDI turbidity – inhibitors of human protein disulfide isomerase; inhibition, % at 10 µM; PDI insulin aggregation turbidity, A650, 90 min; 350,000 compounds, 0.052% hits; P07237;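 active = mean inhibition across replicates of 30% or more, whatever share of single replicates reach that level; inconclusive = mean inhibition below 30% while every single replicate reaches 30%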
Cneo AK release – Cryptococcus neoformans lysis via adenylate kinase release; lysis activity, % at 15 µM; C. neoformans lysis, adenylate kinase release luminescence, 4 h; normalised: neutral wells 0, clomiphene wells 100; 360,000 compounds, 0.2% hits;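 active = mean lysis activity across replicates of at least 80%, whatever share of replicates individually reach that level; inactive = mean lysis activity below 80%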
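Material – Cryptococcus neoformans yeast cells · Quantity – 5 × 10^6 yeast cells/mL · Buffer or medium – YPD medium · Compound – single dose · Timing – 4 h static compound exposure, 37 °C, read 1 h post-reagent · Signal – adenylate kinase release luminescence · Read-out basis – lysis from increased AK signal · Benchmarks – Clomiphene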
F508del corr – correctors of CFTR F508del function in bronchial epithelial cells | CFBE cells, YFP halide quenching; stimulated with forskolin plus potentiator P3; % fluorescence drop versus neutral controls | activity (quench increase), % at 7.58 µM | 350,000 compounds, 0.36% hits | AID 720511;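 active = mean added fluorescence quench of at least 8% versus neutral control, with both replicates also reaching 8%; inconclusive = only one of the mean or replicate conditions met; inactive = mean below 8% and not both replicates reaching 8%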;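 note: cells transiently co-express mutant CFTR-F508del with the halide-sensitive YFP; corrector assay measuring rescue of mutant channel to the surface after 24 h compound exposure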
Numbers without * were called inactive; u = inconclusive; x = no result shown.

SMILES	DENV2 CPE rescue	ERp5 inh	Statin myotox sup	PDI turbidity	Cneo AK release	F508del corr
CC(=O)N1[C@H](C(=O)Nc2ccccc2)[C@@H](CO)[C@@H]2Cn3c(ccc(C4=CCCC4)c3=O)[C@@H]21	-9.1	-0.2	27.8	x	-2.4	x
C[C@H](CO)N1C[C@H](C)[C@H](CN(C)Cc2ccc(Oc3ccccc3)cc2)Oc2ccc(NS(=O)(=O)c3ccc(Cl)cc3)cc2C1=O	u	-10.0	-16.0	x	1.1	3.6
CCCS(=O)(=O)N1CCCC(C(=O)NCCN(C)Cc2ccccc2)C1 (stereo not given)	x	x	1.2	3.2	1.0	x
CNC[C@@H]1Oc2ccc(NS(=O)(=O)c3ccc(Cl)cc3)cc2CC(=O)N([C@H](C)CO)C[C@@H]1C	-4.0	-4.5	-1.1	x	14.1	-0.4
CC(C)C#Cc1ccc([C@H]2[C@H](CO)N3CCCCN(CC4CC4)C[C@@H]23)cc1	25.8*	3.9	x	x	49.8	2.1
CO[C@@H]1CN(C)C(=O)c2cc(NC(C)=O)ccc2OC[C@@H](C)N(C(=O)CC2CC2)C[C@H]1C	27.1*	-0.2	-16.8	x	1.8	2.3
CC1CCN(C(=O)COC(=O)c2cc3ccccc3oc2=O)CC1	54.1*	6.5	5.3	2.4	8.2	0.3
CC(=O)N(C)C[C@@H]1Oc2ncc(C#C[C@H](C)O)cc2C(=O)N([C@@H](C)CO)C[C@H]1C	-5.2	1.0	1.0	x	5.4	1.9
O=c1[nH]c(=S)[nH]c2c1C(c1ccc(Cl)cc1)OC(CCc1ccccc1)C2 (stereo not given)	100.9*	-7.0	3.5	x	2.6	6.4
C[C@@H]1CN([C@H](C)CO)C(=O)c2cc(N(C)C)ccc2O[C@@H]1CN(C)C(=O)Nc1ccc(C(F)(F)F)cc1	1.7	-3.8	-20.5	x	107.2*	6.3
CC(/C=C/c1ccccc1)=N\Nc1nc(C)cc(C)n1	x	x	-7.7	4.4	6.9	x
O=C(Nc1ccccc1F)N1CC(=O)N2[C@H](CO)[C@@H](c3ccc(C#CC4CC4)cc3)[C@@H]2C1	17.2	3.5	x	x	x	-2.5
COc1ccc(S(=O)(=O)N(C)C[C@@H]2Oc3c(NC(=O)CCCCCC(=O)Nc4ccccc4N)cccc3C(=O)N([C@@H](C)CO)C[C@H]2C)cc1	7.7	-1.3	x	x	x	0.2
CC(=O)NCc1ccc(C(=O)COC(=O)COc2ccc(Cl)c(C)c2)s1	65.0*	-2.2	7.7	-16.4	0.3	-1.3
C[C@H]1CCCCO[C@H](CN(C)C)[C@@H](C)CN([C@@H](C)CO)C(=O)c2cc(NC(=O)Nc3cccc4ccccc34)ccc2O1	u	2.2	-6.7	x	38.2	-1.2
CS(=O)(=O)N(CC(=O)N/N=C/c1cccs1)c1cccc(Cl)c1Cl	x	x	118.6*	-5.2	3.9	x
O=C(Cc1ccccn1)c1ccc(Cl)cc1	-12.2	-5.0	-5.2	11.1	-0.9	-0.1
COc1ccc2c3c([nH]c2c1)[C@H](CO)N(C(=O)Nc1ccc(F)cc1)CC31CN(Cc2cc(-c3ccccc3)on2)C1	50.2*	-0.9	x	x	x	6.3
C[C@@H]1CN([C@@H](C)CO)C(=O)c2cc(NS(=O)(=O)c3ccc(F)cc3)ccc2O[C@@H](C)CCCCO[C@@H]1CN(C)Cc1ccncc1	-6.2	0.5	x	x	-1.1	1.7
CCCCCOC(=O)CCN1C(=O)/C(=C2\SC(=S)N(CCC(=O)OCCCCC)C2=O)SC1=S	0.4	3.0	x	-3.8	5.5	-1.7
CCN(C[C@H]1[C@H](c2ccccc2)[C@H](CO)N1CC1CC1)C(=O)c1ccccn1	4.6	-3.0	19.4	x	-5.2	1.0
CCN(C(=O)CSc1nc2ccccc2c(=O)n1-c1ccccc1F)C1CCS(=O)(=O)C1 (stereo not given)	-3.9	3.0	7.2	16.7	-0.1	10.9*
COc1cccc(CNC(=O)[C@H]2[C@H](CO)[C@H]3Cn4c(ccc(-c5ccncc5)c4=O)[C@H]3N2C)c1	137.8*	-2.1	8.0	x	-0.2	x
Nc1nc(SCC(=O)Nc2cc(S(=O)(=O)N3CCOCC3)ccc2Cl)n[nH]1	9.8	2.6	1.8	5.7	-2.5	-0.1
C[C@@H]1CCCCO[C@@H](CN(C)S(=O)(=O)c2cccs2)[C@H](C)CN([C@@H](C)CO)C(=O)c2cc(NC(=O)Cc3ccccc3)ccc2O1	-0.2	x	x	x	0.1	-1.1

Source: PubChem
